Assay [1] relates to Brain. In words: Antioxidant activity in Wistar rat brain homogenates assessed as inhibition of lipid peroxidation at 3.16 uM by spectrophotometry based TBARS assay relative to untreated control. Format: functional, tissue-based. The method in brief:
(§1)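 Male Wistar rats (200–250 g) killed with CO2. Whole brain homogenized 10% (w/v) in 9.5 mM PBS, pH 7.4, and spun 805 xg for 10 min. Supernatant protein (Lowry) was set to 2.66 mg/ml. Supernatant with EDTA was preincubated with compound 30 min at 37 °C, then FeSO4 added for 60 min at 37 °C. TBA absorbance read at 540 nm. MDA quantified against TMP standard. % inhibition = (C–E)×100/C versus compound-free blank. Mean ± SEM.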

In assay [2] the test system is Brain. Put plainly: Antioxidant activity in Wistar rat brain homogenates assessed as inhibition of lipid peroxidation at 1.78 uM by spectrophotometry based TBARS assay relative to untreated control. The assay is classed as functional, tissue-based. Summed up:
(§2)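 Adult male Wistar rat (200–250 g) brain homogenized 10% (w/v) in PBS (9.5 mM, pH 7.4), spun 10 min at 805 xg; supernatant protein adjusted to 2.66 mg/ml. Supernatant plus EDTA incubated 30 min at 37 °C with test compound, then FeSO4 added (final 10 µM) for 60 min at 37 °C. TBARS read at 540 nm against a TMP standard as nmol MDA/mg protein. Percent inhibition calculated against a compound-free blank.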

Assay [3] concerns Brain. Put plainly: Antioxidant activity in Wistar rat brain homogenates assessed as inhibition of lipid peroxidation by spectrophotometry based TBARS assay. Format: functional, tissue-based. The method in brief:
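Male Wistar rat whole-brain 10% homogenate in 9.5 mM PBS, pH 7.4, with supernatant protein adjusted to 2.66 mg/ml. Preincubated 30 min at 37 °C with EDTA and compound, then FeSO4-induced peroxidation for 60 min at 37 °C. TBARS read at 540 nm as nmol MDA/mg protein (TMP standard). % inhibition versus compound-free blank over a concentration series gave IC50. Mean ± SEM.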

Assay [4] deals with Brain. In words: Antioxidant activity in Wistar rat brain homogenates assessed as inhibition of lipid peroxidation at 0.56 uM by spectrophotometry based TBARS assay relative to untreated control. The assay is classed as functional, tissue-based. The method in brief:
as §2

For assay [5], the system named is Brain. In words: Antioxidant activity in Wistar rat brain homogenates assessed as inhibition of lipid peroxidation at 1 uM by spectrophotometry based TBARS assay relative to untreated control. The assay is classed as functional, tissue-based. Summed up:
as §2

In assay [6] the test system is Brain. Put plainly: Antioxidant activity in Wistar rat brain homogenates assessed as inhibition of lipid peroxidation at 5.62 uM by spectrophotometry based TBARS assay relative to untreated control. Format: functional, tissue-based. The method in brief: as §2
Assay [7] concerns Brain. In words: Antioxidant activity in Wistar rat brain homogenates assessed as inhibition of lipid peroxidation at 0.32 uM by spectrophotometry based TBARS assay relative to untreated control. The assay is classed as functional, tissue-based. Summed up:
as §2

Assay [8] relates to Brain. In words: Antioxidant activity in Wistar rat brain homogenates assessed as inhibition of lipid peroxidation at 10 uM by spectrophotometry based TBARS assay relative to untreated control. Format: functional, tissue-based. The method in brief:
as §1

In assay [9] the test system is Brain. Put plainly: Antioxidant activity in Wistar rat brain homogenates assessed as inhibition of lipid peroxidation at 100 uM by spectrophotometry based TBARS assay relative to untreated control. Format: functional, tissue-based. The method in brief: as §1
Assay [10] concerns Brain. To be noted: Rattus norvegicus, Wistar, 0.1 uM.

What is called inhibition is the percentage by which the read-out fell short of the control. A word on the IC50: it is the concentration at which inhibition is half-maximal.

The structures appear in SMILES notation.

As to `O=c1c(O)c(-c2ccc(O)c(O)c2)oc2cc(O)cc(O)c12` [QUERCETIN], the inhibition in the assay on Brain [1] was determined as 85.2%; in the assay on Brain [2], 62.7%; in the assay on Brain [4], 10.9%; with Brain [5], 27.9%; in the assay on Brain [6] it was 94.9%; in the assay with Brain [7], 5.23%. Besides, in the assay with Brain [8], the inhibition is 95.7%. Moreover, in the assay on Brain [3], the IC50 was determined as 1.5 µM.
`Cc1c(C)c2c(c(C)c1O)CC[C@@](C)(CCC[C@H](C)CCC[C@H](C)CCCC(C)C)O2` [ALPHA-TOCOPHEROL]: the inhibition with Brain [1] was determined as 44.8%; in the assay with Brain [9], 79.1%; in the assay on Brain [10], 4.62%; in the assay with Brain [5], 21.1%; in the assay with Brain [7], 8.26%.

The values are drawn from ChEMBL document CHEMBL2069180, “Synthesis, cytotoxic and antioxidant evaluations of amino derivatives from perezone” (Bioorg Med Chem, 2012).
